Data as given in ChEMBL document CHEMBL4373710, “DNA Structural Alteration Leading to Antibacterial Properties of 6-Nitroquinoxaline Derivatives” (J Med Chem, 2019).
Converted amounts (≈) assume the structure as drawn. The source made the active and inactive calls. The calls are words filed in the database; no cut-off is given here.

Legend:
[1] = tested on: HEK293; assay: Cytotoxicity against HEK293 cells measured after 24 hrs by MTT assay; format: cell-based; details: Homo sapiens, HEK293, 24 h
In short: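 HEK 293 cells, 4000/well, seeded overnight in DMEM + 10% FBS at 37°C in CO2; compound dose series for 24 h (final DMSO <0.5%, DMSO-only control). MTT at 1 mg/mL final for 3 h, formazan dissolved in DMSO, absorbance 595 nm; IC50 from triplicate OD data.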

[2] = Antibacterial activity against Arthrobacter chlorophenolicus A6MTCC3706 by broth microdilution assay; format: functional; details: Pseudarthrobacter chlorophenolicus
In short: (§1)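 Broth microdilution per CLSI; 5×10^5 cfu/mL bacteria in LB broth; compounds from DMSO stocks, final DMSO under 0.6%, with DMSO control. Plates incubated at the strain's recommended growth temperature and time; growth read as OD600.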

[3] = tested on: Pseudomonas aeruginosa; assay: Antibacterial activity against Pseudomonas aeruginosa MTCC1688 by broth microdilution assay; format: functional; in short: as §1
[4] = tested on: Escherichia coli; assay: Antibacterial activity against Escherichia coli MTCC1916 by broth microdilution assay; format: functional; in short: as §1
[5] = tested on: Staphylococcus aureus; assay: Antibacterial activity against Staphylococcus aureus MTCC737 measured after 6 hrs by broth microdilution assay; format: functional; details: MTCC737, 6 h; in short: as §1
[6] = tested on: Staphylococcus epidermidis; assay: Antibacterial activity against Staphylococcus epidermidis MTCC3615 by broth microdilution assay; format: functional; in short: as §1
[7] = Selectivity index, ratio of IC50 for HEK293 cells to MIC for Staphylococcus aureus MTCC737; format: toxicity; details: human, read-out: Selectivity Index
[8] = Binding affinity to pCDNA 3.1 (unknown origin) assessed as DNA unwinding effect at 1:1 to 5:1 compound to DNA ratio measured after 16 hrs by EtBr staining agarose gel shift assay
In short: (§2)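 pCDNA3.1 plasmid (amplified in E. coli DH5α), 40 µM, in 50 mM NaP pH 7, 10 mM NaCl, mixed with compound at set compound:DNA base-pair ratios; 16 h at 37°C. Run on 1% agarose at 50 V ~3 h, stained with EtBr 1 µg/mL for 5 min, imaged.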

[9] = tested on: Calf thymus DNA; assay: Binding affinity to calf thymus DNA assessed as appearance of induced CD at […] by circular dichroism method; format: nucleic-acid assay; details: Bos taurus
[10] = tested on: Calf thymus DNA; assay: Binding affinity to calf thymus DNA assessed as change in B-DNA structure at 265 nm by circular dichroism method; format: nucleic-acid assay; details: Bos taurus
[11] = tested on: DNA; assay: Inhibition of ethidium bromide binding to Staphylococcus aureus DNA assessed as Stern-Volmer quenching constant by fluorescence assay; format: nucleic-acid assay
In short: (§3)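 Fluorescence intercalator displacement: S. aureus genomic DNA 10 µM plus EtBr 5 µM in 10 mM NaP pH 7, 10 mM NaCl, 1% DMSO, at 25 and 37 °C; titrated with 2.5–100 µM compound. Excitation 480 nm, emission 520–700 nm, inner-filter corrected, triplicates; Stern–Volmer analysis, F0/F = 1 + Ksv[Q].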

[12] = tested on: DNA; assay: Inhibition of ethidium bromide binding to Staphylococcus aureus DNA by fluorescence assay; format: nucleic-acid assay; in short: as §3
[13] = tested on: Calf thymus DNA; assay: Binding affinity to calf thymus DNA by isothermal titration calorimetric analysis; format: nucleic-acid assay; details: Bos taurus
[14] = Binding affinity to pCDNA 3.1 (unknown origin) assessed as DNA unwinding effect at 1:1 compound to DNA ratio measured after 16 hrs by EtBr staining agarose gel shift assay; in short: as §2
[15] = Binding affinity to pCDNA 3.1 (unknown origin) assessed as DNA condensation at 5:1 compound to DNA ratio measured after 16 hrs by EtBr staining agarose gel shift assay; in short: as §2
[16] = Binding affinity to pCDNA 3.1 (unknown origin) assessed as DNA unwinding effect at 5:1 compound to DNA ratio measured after 16 hrs by EtBr staining agarose gel shift assay; in short: as §2

Row | SMILES | IC50 [1] [µg/mL] | MIC [2] [µg/mL] | MIC [3] [µg/mL] | MIC [4] [µg/mL] | MIC [5] [µg/mL] | MIC [6] [µg/mL] | selectivity ratio [7] | Activity [8] | Activity [9] | Activity [10] | KSV [11] [×10⁴ /M] | inhibition [12] | Ka [13] [×10⁴ /M] | Activity [14] | Activity [15] | Activity [16]
1 | CN(C)CCCNc1nc2cc([N+](=O)[O-])ccc2nc1NCc1ccc(Cl)cc1 | 10.7 (≈ 25.9 µM) | 2.49 (≈ 6 µM) | > 207 | > 207 | 3.11 (≈ 7.5 µM) | 6.22 (≈ 15 µM) | – | – | – | – | – | – | – | – | – | –
2 | CS[C@@H]1SC[C@H]2C(=O)N(C)[C@@H](C(C)C)C(=O)OC[C@@H](NC(=O)c3cnc4ccccc4n3)C(=O)N[C@@H](C)C(=O)N(C)[C@@H]1C(=O)N(C)[C@@H](C(C)C)C(=O)OC[C@@H](NC(=O)c1cnc3ccccc3n1)C(=O)N[C@@H](C)C(=O)N2C | 0.014 (≈ 0.0127 µM) | 0.07 (≈ 0.0636 µM) | > 200 | 21 (≈ 19.1 µM) | 0.04 (≈ 0.0363 µM) | 0.02 (≈ 0.0182 µM) | – | – | – | – | – | – | – | – | – | –
3 | CN(C)CCCNc1nc2cc([N+](=O)[O-])ccc2nc1NCc1cccc(C(F)(F)F)c1 | 7.99 (≈ 17.8 µM) | 1.57 (≈ 3.5 µM) | > 200 | 34.3 (≈ 76.5 µM) | 0.89 (≈ 1.98 µM) | 0.89 (≈ 1.98 µM) | 9 | Active | Dose-dependent effect | Dose-dependent effect | 1.7 | Dose-dependent effect | 3.06 | – | – | –
4 | CN(C)CCCNc1nc2cc([N+](=O)[O-])ccc2nc1NCc1ccccc1C(F)(F)F | 24.7 (≈ 55 µM) | 2.91 (≈ 6.49 µM) | > 224 | 68.3 (≈ 152 µM) | 3.36 (≈ 7.49 µM) | 2.24 (≈ 4.99 µM) | – | – | – | – | – | – | – | – | – | –
5 | O=[N+]([O-])c1ccc2nc(NCc3ccc(C(F)(F)F)cc3)c(N3CCNCC3)nc2c1 | 9.61 (≈ 22.2 µM) | 4.32 (≈ 9.99 µM) | 10.8 (≈ 25 µM) | 4.32 (≈ 9.99 µM) | 3.03 (≈ 7.01 µM) | 4.32 (≈ 9.99 µM) | – | – | – | – | – | – | – | – | – | –
6 | CN(C)CCCCNc1nc2cc([N+](=O)[O-])ccc2nc1NCc1ccc(C(F)(F)F)cc1 | 9.73 (≈ 21 µM) | 3.47 (≈ 7.5 µM) | > 230 | 2.31 (≈ 4.99 µM) | 3.47 (≈ 7.5 µM) | 3.47 (≈ 7.5 µM) | – | – | – | – | – | – | – | – | – | –
7 | CN1CCN(c2nc3cc([N+](=O)[O-])ccc3nc2NCc2ccc(C(F)(F)F)cc2)CC1 | 6.99 (≈ 15.7 µM) | 4.46 (≈ 9.99 µM) | > 220 | > 220 | 4.46 (≈ 9.99 µM) | 4.46 (≈ 9.99 µM) | – | – | – | – | – | – | – | – | – | –
8 | COc1ccc(CNc2nc3ccc([N+](=O)[O-])cc3nc2NCCCN(C)C)cc1 | 38.6 (≈ 94 µM) | 4.1 (≈ 9.99 µM) | > 200 | > 200 | 10.3 (≈ 25 µM) | 5.13 (≈ 12.5 µM) | – | – | – | – | – | – | – | – | – | –
9 | Cc1ccc(CNc2nc3ccc([N+](=O)[O-])cc3nc2NCCCN(C)C)cc1 | 15.8 (≈ 40 µM) | 2.76 (≈ 7 µM) | > 200 | 110 (≈ 279 µM) | 5.92 (≈ 15 µM) | 3.94 (≈ 9.99 µM) | – | – | – | – | – | – | – | – | – | –
10 | CN(C)CCCNc1nc2cc([N+](=O)[O-])ccc2nc1NCc1cc(C(F)(F)F)cc(C(F)(F)F)c1 | 4.32 (≈ 8.36 µM) | 1.81 (≈ 3.5 µM) | > 250 | > 250 | 1.03 (≈ 1.99 µM) | 0.52 (≈ 1.01 µM) | – | – | Dose-dependent effect | Dose-dependent effect | 2 | Dose-dependent effect | 9.9 | Active | Active | –
11 | CN(C)CCCNc1nc2cc([N+](=O)[O-])ccc2nc1NCc1cccc(Br)c1 | 3.66 (≈ 7.97 µM) | 2.29 (≈ 4.99 µM) | 13.8 (≈ 30 µM) | 4.59 (≈ 9.99 µM) | 4.59 (≈ 9.99 µM) | 2.29 (≈ 4.99 µM) | – | – | – | – | – | – | – | – | – | –
12 | Cc1ccccc1CNc1nc2ccc([N+](=O)[O-])cc2nc1NCCCN(C)C | 27.6 (≈ 70 µM) | 6.9 (≈ 17.5 µM) | > 200 | 75.6 (≈ 192 µM) | 4.93 (≈ 12.5 µM) | 7.89 (≈ 20 µM) | – | – | – | – | – | – | – | – | – | –
13 | CN1CCN(CCCNc2nc3cc([N+](=O)[O-])ccc3nc2NCc2ccc(C(F)(F)F)cc2)CC1 | 9.53 (≈ 18.9 µM) | 1.76 (≈ 3.5 µM) | > 250 | 3.78 (≈ 7.51 µM) | 3.78 (≈ 7.51 µM) | 3.78 (≈ 7.51 µM) | – | – | – | – | – | – | – | – | – | –
14 | COc1ccccc1CNc1nc2ccc([N+](=O)[O-])cc2nc1NCCCN(C)C | 36.1 (≈ 88 µM) | 6.16 (≈ 15 µM) | > 200 | > 200 | 8.21 (≈ 20 µM) | 6.16 (≈ 15 µM) | – | – | – | – | – | – | – | – | – | –
15 | CN(C)CCCNc1nc2cc([N+](=O)[O-])ccc2nc1NCc1ccccc1Br | 51.9 (≈ 113 µM) | 2.76 (≈ 6.01 µM) | > 230 | > 230 | 3.45 (≈ 7.51 µM) | 4.59 (≈ 9.99 µM) | 15 | – | – | – | – | – | – | – | – | –
16 | CN(C)CCCNc1nc2cc([N+](=O)[O-])ccc2nc1NCc1ccc(F)cc1 | 4.28 (≈ 10.7 µM) | 3.98 (≈ 9.99 µM) | > 200 | 86.3 (≈ 217 µM) | 7.97 (≈ 20 µM) | 5.98 (≈ 15 µM) | – | – | – | – | – | – | – | – | – | Active
17 | CN(C)CCCNc1nc2cc([N+](=O)[O-])ccc2nc1NCc1cc(F)cc(C(F)(F)F)c1 | 2.67 (≈ 5.72 µM) | 2.33 (≈ 5 µM) | > 235 | 35 (≈ 75 µM) | 0.93 (≈ 1.99 µM) | 1.63 (≈ 3.49 µM) | – | – | – | – | – | – | – | – | – | –
18 | CN(C)CCCNc1nc2cc([N+](=O)[O-])ccc2nc1NCc1ccccc1 | 2.74 (≈ 7.2 µM) | 7.6 (≈ 20 µM) | 57 (≈ 150 µM) | 114 (≈ 300 µM) | 11.4 (≈ 30 µM) | 13.3 (≈ 35 µM) | – | – | – | – | – | – | – | – | – | –
19 | CN(C)CCCNc1nc2cc([N+](=O)[O-])ccc2nc1NCc1ccc(Cl)c(C(F)(F)F)c1 | 3.26 (≈ 6.75 µM) | 1.69 (≈ 3.5 µM) | > 240 | 7.24 (≈ 15 µM) | 1.69 (≈ 3.5 µM) | 0.96 (≈ 1.99 µM) | – | – | – | – | – | – | – | – | – | –
20 | CN(C)CCCNc1nc2cc([N+](=O)[O-])ccc2nc1NCc1ccc(Br)cc1 | 9.63 (≈ 21 µM) | 2.29 (≈ 4.99 µM) | > 230 | 4.59 (≈ 9.99 µM) | 3.45 (≈ 7.51 µM) | 3.45 (≈ 7.51 µM) | – | – | – | – | – | – | – | – | – | –
